Bioassay records: PubChem, The Scripps Research Institute Molecular Screening Center
TAAR1 antag: human TAAR1 antagonism; AID 624466; actives 1.5% (n = 360,000); inhibition, % at 3 µM; CHO RD-HGA16 TAAR1, Fluo-8 calcium fluorescence, antagonist; Q96RJ0;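 active = inhibition above a per-plate cutoff, the mean inhibition of test compounds on that plate plus 3 SD, cut at about 49% in these data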;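 also: 0% = DMSO plus EC80 beta-PEA response and 100% = DMSO alone without agonist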
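Material: RD-HGA16 CHO cells with stable hTAAR1 and Gα16; Dosing: single nominal final test compound concentration of 3 µM; Schedule: seeding 17-24 h prior, 75-min 37 °C, 30-min RT dye loading; Detection: kinetic Fluo-8 calcium fluorescence measurement; Measure: % inhibition from peak post-agonist over basal fluorescence ratio; Benchmarks: vehicle and agonist controls.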
TAAR1 ag: agonists of human TAAR1; activation, % at 3 µM; actives 0.99% (n = 360,000); CHO RD-HGA16 TAAR1, Fluo-8 calcium fluorescence; vehicle wells 0%, saturating PEA agonist 100%;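 active = activation above the mean activation of all test compounds in the run plus 3 SD, cut at about 38% in these data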
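Assay system: CHO-derived RD-HGA16 cells with stable Gα16 and human TAAR1; timing: 17-24 h seeding, 75 min 37 °C dye, 30 min RT; read-out: % activation from peak over basal fluorescence ratio, DMSO-to-PEA scaled; measured by: kinetic Fluo-8 calcium fluorescence; benchmarks: low control DMSO, high control PEA (EC100); doses: 3 µM single concentration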
OXTR potentiator: potentiators of human oxytocin receptor; actives 0.061% (n = 320,000); CHO-OTR cells, Fluo-8 calcium fluorescence, potentiator mode; 0% = oxytocin EC15, 100% = EC100; P30559; activation, % at 3 µM;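 active = activation above that plate's cutoff, the mean activation of tested compounds plus 3 SD, cut at about 6.6% in these data, passing the limit was not always enough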;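 also: 100% uses oxytocin at 75 nM as the full agonist control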
Target sequence (P30559 whole entry, looked up): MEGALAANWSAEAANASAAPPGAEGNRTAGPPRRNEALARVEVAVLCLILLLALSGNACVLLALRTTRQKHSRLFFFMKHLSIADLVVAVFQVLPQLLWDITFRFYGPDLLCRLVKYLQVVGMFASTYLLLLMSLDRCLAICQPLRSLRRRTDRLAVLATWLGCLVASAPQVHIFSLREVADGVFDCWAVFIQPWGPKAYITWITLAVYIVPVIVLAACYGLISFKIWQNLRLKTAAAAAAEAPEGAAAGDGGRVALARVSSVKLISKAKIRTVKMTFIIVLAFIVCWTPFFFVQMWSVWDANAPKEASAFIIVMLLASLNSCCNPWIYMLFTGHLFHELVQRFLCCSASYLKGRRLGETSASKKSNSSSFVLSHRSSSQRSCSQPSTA
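Replication – single well per compound, singlicate · Assay system – CHO cell line stably expressing human OTR · Timing – 6 min pre-incubation, 100 s read · Measure – normalized max/min fluorescence ratio, % activation · Doses – 3.0 µM, one dose · Detection – Fluo-8 calcium dye fluorescence · Probe or stimulus – oxytocin near EC15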
OXTR ag: human OXTR agonism; P30559; CHO-OTR cells, Fluo-8 calcium fluorescence; normalized: DMSO 0%, oxytocin 100%; activation, % at 3 µM; actives 0.32% (n = 320,000); AID 2435;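 active = activation above the mean of all tested compounds plus 3 SD, cutoff set per screening run, cut at about 20% in these data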;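 also: peak over basal fluorescence ratio from a 100 s FLIPR kinetic read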
V1R ag counter: counter-screen for oxytocin receptor agonists: human V1a receptor agonists; CHO-V1R cells, Fluo-8 calcium fluorescence, agonist mode; 0% DMSO, 100% 3 nM vasopressin; actives 0.25% (n = 320,000); activation, % at 3 µM;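 active = activation above the mean activation of all tested compounds plus 3 SD, per screening run, cut at about 20% in these data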;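 also: signal is peak over basal fluorescence ratio across a 100 second FLIPR read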
* = called active by the depositor; · = not tested or not shown. Rows were chosen to be rich in hits. Some 2.3% of all compounds tested hit in one or more screens of this group.

SMILES | TAAR1 antag | TAAR1 ag | OXTR potentiator | OXTR ag | V1R ag counter
CC(C)c1ccc2c(c1)CCC1C(C)(CN)CCCC21C (stereo not drawn) | 6 | 39* | -3 | 7 | 7
CCCCNc1c(-c2ccc(SC(C)CC)c(OC)c2)nc2ccc(C)cn12 (stereo not drawn) | 87* | 9 | -11 | -3 | 0
COc1cccc(N(C(=O)c2ccco2)c2nc(-c3sc(NC(=O)c4ccco4)nc3C)cs2)c1 | 51* | 14 | -9 | -2 | -1
Cc1ccc(C2C(C#N)=C(N)SC(N)=C2C#N)cc1 | 48 | 50* | · | · | ·
CC(OC(=O)/C=C/c1ccccc1Cl)C(=O)NC1CCCCC1C (stereo not drawn) | -20 | 1 | -16 | 1 | -1
O=C(NCc1ccc(F)cc1)C(c1ccco1)N(C(=O)c1csnn1)c1ccccc1 (stereo not drawn) | 13 | 4 | -10 | 1 | 1
O=C(NCCN1CCC(n2c(=O)[nH]c3ccccc32)CC1)c1ccccc1Cl | 12 | 5 | · | · | ·
c1ccc(CCNc2ncnc3scc(C4COc5ccccc5O4)c23)cc1 (stereo not drawn) | 71* | 18 | -3 | 0 | 0
CN1C(=O)Cc2cc(S(=O)(=O)NCCc3ccccc3)ccc21 | -6 | 17 | -6 | 2 | 1
C=CCNC(=O)c1ccc(N(Cc2ccc(Cl)cc2)S(C)(=O)=O)cc1 | 3 | 6 | -12 | 5 | 6
C=CCC[C@@H](Cc1ccc(F)cc1)C(=O)OC[C@@H](Cc1c[nH]c2ccccc12)NC(=O)[C@H](CC=C)CC(=O)N(CCO)Cc1ccccc1 | 60* | 5 | -9 | 1 | -1
CC(C)CNc1ncnc2c1ncn2[C@H]1CN(CCc2ccccc2)C[C@@H](CO)O1 | -11 | 41* | · | · | ·
CC(C)NC(=O)CSc1nnc(-c2ccc3ncccc3c2)n1C | 0 | 1 | 8 | 1 | 0
CCNC(=O)c1cc2c(c(-c3cccc(-c4ccccc4F)c3)n1)[C@H](CCO)N(C(=O)CC)C2 | -12 | 2 | · | · | ·
O=C(O)CCCC(=O)Nc1ccc(Oc2ncnc3cc(Cl)ccc23)nc1 | -16 | 1 | -1 | 0 | -1
COc1ccc(-c2ccc3c(n2)CCCN3S(=O)(=O)c2ccc(F)cc2)cc1 | 5 | 2 | · | · | ·
Nc1ccccc1C#CC(=O)c1ccccc1 | 23 | 2 | 0 | 0 | 0
C=CC[C@H](CC(=O)N(CCO)Cc1ccccc1)C(=O)N[C@@H](COC(=O)[C@@H](CC=C)Cc1ccc(F)cc1)Cc1c[nH]c2ccccc12 | 60* | 4 | -10 | 2 | 4
CC(C(O)C12CC3CC(CC(C3)C1)C2)N1CCCCC1 (stereo not drawn) | -20 | 5 | -10 | 1 | 1
CCOC(=O)C1=C(C)NC(SC)=C(C#N)C1CC(C)C (stereo not drawn) | 0 | 0 | -8 | -3 | -2
CCC1(CC)NC(=O)N(CC(=O)N2N=C(c3ccc(Cl)cc3)CC2c2ccco2)C1=O (stereo not drawn) | -12 | 1 | -1 | 0 | 0
COc1ccc(OC)c(-c2csc(NC(=O)CSc3ccc([N+](=O)[O-])cc3)n2)c1 | 49* | 4 | -4 | 1 | 1
COc1ccc(-c2ccc3c(c2)S(=O)(=O)c2cccc(C(=O)N4CCN(C5CCCCC5)CC4)c2C3=O)cc1OC | 52* | 20 | -6 | 2 | 2
CCc1ccc(N2C=C(C(=O)OC)C(c3ccc(OC)cc3)C(C#N)=C2N)cc1 (stereo not drawn) | 59* | -1 | · | · | ·
COc1ccc(NC(=O)c2cc(-c3cc(F)ccc3OC)n[nH]2)cn1 | -6 | 7 | · | · | ·
SMILES | TAAR1 antag | TAAR1 ag | OXTR potentiator | OXTR ag | V1R ag counter
Cc1nc2ccccc2c(=O)n1NC(=O)c1cccc(Cl)c1 | -9 | 2 | -10 | 1 | 0
CCOc1ccc(-c2nc(CSCC(=O)N3CCN(c4cccc(OC)c4)CC3)c(C)o2)cc1 | 51* | 5 | -7 | 7 | 9
CCOc1ncccc1C(=O)OCC(=O)NC1CCCCCC1 | 1 | 0 | · | · | ·
CC(C)(C)CN1CCN(Cc2cc3ccccc3[nH]2)CC1CCO (stereo not drawn) | -19 | 5 | 2 | 3 | 2
COc1ccccc1NC(=O)CSc1nc2[nH]ncc2c(=O)[nH]1 | -18 | 1 | -3 | 0 | 0
Cc1coc(=N)n1CC(=O)c1ccc(Cl)cc1 | 11 | 0 | · | · | ·
Cc1ccc(NC(=O)c2cc(-c3cccs3)nc3ccccc23)nc1 | 53* | 10 | -6 | -2 | -1
CCc1nc2ccc(C(=O)Nc3ccc(OC)c(OC)c3)cn2c1N(C)Cc1ccc(OC)cc1 | 43 | 3 | · | · | ·
Cc1cnc(C(=O)OCC(=O)c2ccc(C)s2)cn1 | 3 | 12 | -6 | 0 | 0
Cc1ccc(OCCOC(=O)c2cc(S(=O)(=O)N3CCCCC3)ccc2N2CCOCC2)cc1 | 50* | 0 | -8 | -1 | 0
CCOc1ccccc1N1CCN(C/C=C/c2ccc(N(C)C)cc2)CC1 | -9 | 37* | 2 | -1 | 0
Cc1ccc(S(=O)(=O)N2[C@@H](c3ccc(Cl)cc3)C(C(=O)O)=CC[C@H]2c2ccc(Cl)cc2)cc1 | 55* | 2 | -16 | -1 | 0
Clc1ccc(Cn2ncc3c(N4CCCC4)ncnc32)cc1 | 10 | 13 | -13 | 0 | 3
CC(=O)N(C)c1ccc(NC(=O)Nc2ccc(C)c(C)c2)cc1 | 58* | 34 | -12 | 2 | 2
C[C@@H]1ON(C)[C@H]2C[C@H]3c4cc(-c5cccc(Cl)c5)ccc4CCN3C[C@@H]12 | -15 | 0 | · | · | ·
OC(c1ccccc1)(c1ccccc1)C1CCN(CCCOc2ccc3c(c2)CCCC3)CC1 | 40 | 42* | · | · | ·
COc1ccc(N2CC(C(=O)NCc3ccccc3)CC2=O)cc1 (stereo not drawn) | 0 | 7 | -9 | -1 | -1
CC(C)(C)C(=O)Nc1ccccc1C(=O)Nc1cccnc1 | -18 | -1 | 4 | 1 | -1
O=C(c1cc2sccc2n1Cc1ccc(F)cc1)N1CCN(c2nc3ccccc3s2)CC1 | 18 | 2 | -17 | 0 | 1
CC(C)Oc1cc(F)ccc1-c1cc(C(=O)Nc2ccc(C(C)C)cc2)[nH]n1 | 28 | -1 | · | · | ·
Nc1[nH]c(C(=O)c2ccccc2)c(-c2cccc3ccccc23)c1C(=O)NC1CCCCC1 | -25 | -1 | · | · | ·
O=C(/C=C/c1cccc(Cl)c1)c1ccc([N+](=O)[O-])o1 | 43 | 57* | 1 | 1 | 1
COc1ccc(-c2csc(NC(=O)c3cccc(N4C(=O)CCC4=O)c3)n2)cc1C | 49* | 12 | -16 | 6 | 5
